Reference: ChEMBL document CHEMBL1140471, “Inhibitors of NF-kappaB derived from thalidomide” (Bioorg Med Chem Lett, 2007)

Assay: Inhibition of IL-1-alpha-induced NF-kappaB activation in HeLa cells assessed as blocking of p50/p65 nuclear translocation
Format: cell-based
Settings: Homo sapiens
In short: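 HeLa cells stimulated with IL-1α (5 ng/ml) with or without compound for 30 min, then fixed and immunostained for p65 with Hoechst nuclear counterstain. Plates were scanned by fluorescence imaging microscopy. IC50 = concentration reducing nuclear minus cytoplasmic p65 fluorescence by 50%.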

Structure (SMILES) | IC50 [µM]
CC(C)c1cccc(C(C)C)c1N1C(=O)c2cccc([N+](=O)[O-])c2C1=O | > 50
CC(C)c1cccc(C(C)C)c1N1C(=O)c2cccc(N)c2C1=O | > 50
Cc1ccc2c(c1)C(=O)N(c1c(C(C)C)cccc1C(C)C)C2=O | > 50
COC(=O)c1ccc2c(c1)C(=O)N(c1c(C(C)C)cccc1C(C)C)C2=O | > 50
Cc1cccc(C)c1N1C(=O)c2ccc(O)cc2C1=O | > 50
O=C1c2ccc(O)cc2C(=O)N1c1c(F)cccc1F | > 50
CC(C)c1cccc(C(C)C)c1N1C(=O)c2ccc([N+](=O)[O-])cc2C1=O | > 50
O=C1c2ccc(O)cc2C(=O)N1c1c(Cl)cccc1Cl | > 50
CC(C)c1cccc(C(C)C)c1N1C(=O)c2ccccc2C1=O | > 50
CCCc1ccccc1N1C(=O)c2ccc(O)cc2C1=O | > 50
CC(C)c1cccc(C(C)C)c1N1C(=O)c2ccc(Cl)cc2C1=O | > 50
CC(C)c1ccccc1N1C(=O)c2ccc(O)cc2C1=O | > 50
CC(C)c1cccc(C(C)C)c1N1C(=O)c2ccc(C(=O)O)cc2C1=O | > 50
CC(=O)Nc1ccc2c(c1)C(=O)N(c1c(C(C)C)cccc1C(C)C)C2=O | > 50

The next lines start with the values.

IC50 [µM] | Structure (SMILES)
> 50 | CCc1cccc(CC)c1N1C(=O)c2ccc(O)cc2C1=O
0.1 | CC(C)(C)c1ccc(S(=O)(=O)/C=C/C#N)cc1 [BAY-11-7085]
> 50 | CC(C)(C)c1ccccc1N1C(=O)c2ccc(O)cc2C1=O
0.53 | CC(C)c1cccc(C(C)C)c1N1C(=O)c2ccc(O)cc2C1=O
> 50 | CC(C)c1cccc(C(C)C)c1N1C(=O)c2ccc(OS(N)(=O)=O)cc2C1=O
1.27 | Nc1cccc2c1C(=O)N(C1CCC(=O)NC1=O)C2=O (centres undefined) [POMALIDOMIDE]
29.5 | CC(C)c1cccc(C(C)C)c1N1C(=O)c2ccc(N)cc2C1=O
4.95 | CC(C)c1cccc(C(C)C)c1N1C(=O)c2cccc(O)c2C1=O
2.04 | O=C1CCC(N2C(=O)c3ccccc3C2=O)C(=O)N1 (centres undefined) [THALIDOMIDE]
0.43 | O=C1c2ccc(O)cc2C(=O)N1c1c(Br)cccc1Br
